sdo1 growth = compounds rescuing growth of sdo1-depleted yeast, bone marrow failure model; S. cerevisiae sdo1-depleted JHY4D growth rescue, OD600 30 h; stronger effect = higher value; pdr5 snq2 efflux-pump mutant strain; z-score at 10 µM; hit rate 0.21% among 140,000; AID 817;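 active means z-score above 3 at both the 24 hr and the 30 hr optical density reads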;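 further: z-score against mean and SD of all compound wells on the same plate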
Autophagy mod = modulators of autophagy; hit rate 0.98% among 190,000; AID 463193; MEF GFP-LC3 puncta imaging; test concentration mostly 10 µM; calls only at 10 µM (by protocol);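 active means percentage of spot-positive cells more than 3 SD above its plate mean, without a fluorescence outlier flag or 80% toxicity; inconclusive means no clear call, values can overlap the other calls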;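 further: spot-positive cell cutoff set from DMSO-treated cells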
ROMK mod = modulates human ROMK potassium channel activity; B-score at 10 µM; Tet-inducible ROMK, thallium flux fluorescence; actives lie on both sides; AID 1918; P48048; hit rate 2% among 130,000;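 active means signal ratio slope over the read window, or its plate-corrected B-score, at least 3 SD from the plate mean, either direction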;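 further: B-score of the F/F0 ratio slope over 7 to 12 s after thallium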
Target sequence (P48048 whole entry, looked up): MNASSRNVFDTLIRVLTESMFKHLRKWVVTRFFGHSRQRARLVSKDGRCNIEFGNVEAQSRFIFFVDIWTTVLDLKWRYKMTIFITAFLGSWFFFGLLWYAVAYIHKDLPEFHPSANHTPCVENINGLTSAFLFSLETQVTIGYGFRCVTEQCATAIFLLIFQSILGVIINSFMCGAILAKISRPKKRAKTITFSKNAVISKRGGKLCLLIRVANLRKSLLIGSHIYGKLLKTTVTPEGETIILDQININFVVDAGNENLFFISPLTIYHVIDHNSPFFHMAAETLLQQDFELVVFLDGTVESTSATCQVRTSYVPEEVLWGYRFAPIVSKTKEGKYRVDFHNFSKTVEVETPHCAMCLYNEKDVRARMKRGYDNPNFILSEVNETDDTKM
Insulin prom up = MIN6 insulin promoter up-regulation | AID 1625 | z-score at 5 µM | MIN6 insulin promoter-GFP reporter, high-content imaging; stronger effect = higher value | hit rate 0.3% among 190,000;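 active means z-score above 3 at 5 µM with at least 500 cells counted in the well; inconclusive means wells under 500 cells, flagged as cytotoxic or low count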
ABCB1 block = human ABCB1 inhibition, ABCG2 as counter-screen; P08183; CCRF-Adr cells, JC-1 efflux, flow cytometry; inhibition, % at 6.6 µM; hit rate 0.067% among 190,000; AID 1326; in the data active means inhibition above about 40%;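 further: 0% = vehicle and 100% = reference inhibitor; higher value means more JC-1 retained so stronger ABCB1 efflux block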
ABCG2 block = blocks JC-1 efflux by human ABCG2 transporter; inhibition, % at 6.6 µM; hit rate 0.1% among 190,000; IgMXP3 cells, flow cytometry; Q9UNQ0;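 active means inhibition above 80%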;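 further: 0% = DMSO and 100% = nicardipine control wells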
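Test system: ABCG2 IgMXP3 and barcoded ABCB1 CCRF-Adr cell mix; Schedule: cells with compound and JC-1, 10 min at 25 °C, rotating, no wash; Technique: flow cytometry of retained JC-1 fluorescence; Measure: % inhibition of efflux relative to nicardipine and DMSO; Controls: nicardipine high and DMSO low controls.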
ROMK retest = confirmation of human ROMK potassium channel modulators | ROMK thallium flux, fluorescence ratio; stronger effect = lower value | hit rate 54% among 3,000 | normalized thallium flux (F/F0 slope) at 10 µM | shares compounds with ROMK mod;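 active means Flux at 10 µM at least 3 SD below or above vehicle control mean in one or both replicates; inconclusive means no clear call, values can overlap the other calls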
* = called active by the depositor; i = inactive; ? = inconclusive; nt = not tested or not shown; + = active, no number. Sampled rows, rich in hits. Any-hit rate of the full collection: about 2.3%.

SMILES | sdo1 growth | Autophagy mod | ROMK mod | Insulin prom up | ABCB1 block | ABCG2 block | ROMK retest
O=C(COc1ccc(S(=O)(=O)NC2CCCCC2)cc1)N1CCN(c2cccc(Cl)c2)CC1 | -1.5 | i | nt | -0.72 | 1 | 5 | nt
COc1cccc(CNCCNC(=O)c2ccco2)c1OC | -0.4 | i | 2.9* | 0.57 | -1 | -2 | 0.078
CC12COC3(P(=O)(c4ccccc4)c4ccccc4)CC1CCC23CP(=O)(c1ccccc1)c1ccccc1 (stereo not drawn) | nt | i | -2.9* | -1.2 | 5 | -4 | 0.051*
COc1ccc(-c2nn(-c3ccccc3)cc2/C=C2/SC(=S)N(Cc3ccco3)C2=O)c(C)c1 | 0.16 | i | nt | -0.21 | 1 | 1 | nt
CCCCCN(C(=O)CN1CCC(Cc2ccccc2)CC1)c1c(N)n(CCCC)c(=O)[nH]c1=O | nt | i | -3.2* | 0.15 | 1 | 3 | 0.061*
COc1cc(OC)cc(C(=O)NCc2cc(C)nc3ccccc23)c1 | nt | i | 1.9 | -0.2 | 1 | 2 | nt
COc1ccc(C(=O)Nc2nc3nccc(-c4ccccc4)n3n2)cc1 | 0.92 | i | nt | -1.2 | 1 | 2 | nt
Cc1cc2oc(=O)cc(Cn3ccnc3)c2cc1C | 0.85 | i | -6.3* | -0.35 | 0 | 1 | 0.077
O=C(c1cccc(C(F)(F)F)c1)N(c1ccccn1)C1CCCCC1 | nt | i | 0.06 | -0.72 | 0 | 0 | nt
Cc1nn(-c2ccccc2)c(Cl)c1/C=C(\C#N)C(=O)NC(C)C | -1.1 | i | nt | 0.11 | 1 | 9 | 0.038*
O=C(O)c1cc(N2C(=O)C3CC=CCC3C2=O)ccc1NCc1cccnc1 (stereo not drawn) | 0.42 | i | 2.6* | 1.8 | 0 | 1 | 0.088
COc1ccc(COc2cc(-c3cccc(OC)c3)nc3ccc(NC(=O)c4ccc(OC)cc4)cc23)cc1 | -0.59 | i | 1.1 | -1.6 | -1 | -5 | nt
COC(=O)Nc1ccc(S(=O)(=O)N2CCCC(C(=O)N3CCCCC3)C2)cc1 (stereo not drawn) | nt | i | 0.032 | -1.5 | 1 | 2 | nt
COC(=O)c1sccc1NC(=O)Nc1cccc(F)c1 | nt | i | 1.7 | -0.79 | 0 | 9 | nt
Cc1ccc2nc(N3CCN(c4ccccc4F)CC3)c(C=O)c(=O)n2c1 | nt | i | 0.13 | 0.39 | 0 | 1 | nt
CCOc1ccc(C(=O)NC(=S)Nc2cccc(S(=O)(=O)NC3=NCCC3)c2)cc1 | nt | i | 5.7* | 0.26 | 0 | 2 | 0.096
O=C(N/N=C/c1ccc(-c2cccc([N+](=O)[O-])c2)o1)c1ccc([N+](=O)[O-])cc1 | nt | i | -0.49 | -0.59 | 0 | -2 | nt
CC1=Nc2cc(C(=O)NCCCOC(C)C)ccc2Sc2ccccc21 | nt | i | 2.9* | -0.33 | 2 | 13 | 0.091
Cn1c(Cc2ccccc2)nnc1SCc1nc2ccccc2c(=O)[nH]1 | nt | i | 2.5 | -0.61 | 0 | 3 | 0.086
CCOC(=O)c1sc(NC(=O)CSc2nc3c(c(=O)n2-c2ccc(C)cc2)SCC3)c(C(=O)OCC)c1C | -0.19 | i | 0.45 | 0.44 | 2 | 4 | nt
CCOC(=O)c1ccccc1NC(=S)N1CC(C)CC(C)C1 (stereo not drawn) | -0.26 | i | nt | -0.09 | 0 | 32 | 0.064*
CC(=O)c1cnc(Nc2cccc(C)c2)s1 | nt | i | -0.48 | -0.35 | 1 | 6 | nt
COc1ccc(-c2[nH]ncc2-c2cscn2)c(O)c1 | nt | i | -1.6 | -0.21 | -1 | 0 | nt
COc1ccc(CNCCC2(Cc3ccccc3)CC(C)N(C)CC2C)cc1OC (stereo not drawn) | nt | i | -0.29 | -0.34 | 0 | 3 | nt
Cc1cc2oc(=O)cc(CN3CCc4ccccc43)c2cc1Cl | -2.1 | i | -2.5 | 0.42 | -2 | 3 | nt
SMILES | sdo1 growth | Autophagy mod | ROMK mod | Insulin prom up | ABCB1 block | ABCG2 block | ROMK retest
CC(=O)c1ccc(NC(=O)Cn2c3ccccc3c3nc(=O)cc(C)n32)cc1 | nt | nt | nt | -0.3 | nt | nt | 0.086
CC(=O)Cc1nsc(NC(=O)c2ccc(-c3cc(Cl)ccc3Cl)o2)n1 | nt | i | 3.8* | -0.23 | 0 | 0 | 0.089
COC(=O)C1=C(C(=O)OC)[C@@H]2N(Cc3ccccc3)c3ccccc3[C@@]23C[C@@H](C(=O)OC)N(C(=O)COCc2ccccc2)C3=N1 | nt | nt | nt | -0.11 | nt | nt | nt
CC1=Nc2cc(C(=O)NCCCOC(C)C)ccc2Sc2ccc(C)cc21 | nt | i | 4.3* | 1.6 | 1 | 2 | 0.091
N#C/C(=C/c1ccc(N2CCOCC2)o1)c1ccc(Cl)cc1 | -2.4 | + | nt | nt | 1 | 5 | 0.051*
CCCC[C@@H]1CNC(=S)N1CCCC | nt | i | nt | 0.88 | 1 | 2 | nt
COC(=O)CSC1=C(C#N)C(c2ccc(C)o2)CC(=O)N1 (stereo not drawn) | nt | i | 2.7* | nt | 0 | 1 | 0.077
CC1(C)CC(=O)C2=C(C1)OC(N)=C(C#N)C2CCc1ccccc1 (stereo not drawn) | -2 | i | -5.1* | 0.06 | 0 | 3 | 0.072
O=C(CSc1nnc(NC(=O)c2ccccc2Cl)s1)Nc1ccc2c(c1)oc1ccccc12 | -0.99 | i | 0.3 | 0.14 | -1 | -4 | nt
COCC(=O)O[C@]1(CCN(C)CCCc2nc3ccccc3[nH]2)CCc2cc(F)ccc2[C@@H]1C(C)C | nt | nt | nt | ? | nt | nt | 0.061*
COc1ccc(CCNC(=O)/C(C#N)=C2\N=C(NC(=O)c3ccco3)c3ccccc32)cc1 | nt | nt | nt | -1.3 | nt | nt | nt
Cc1c(C(=O)c2ccc([N+](=O)[O-])cc2)c(=O)n(C)c(=O)n1C | nt | i | -0.15 | 0.23 | 0 | 0 | nt
CCOc1ccc(NC(=O)NC(=O)N(C)S(=O)(=O)c2ccc(C)cc2)cc1 | nt | i | -2* | nt | 3 | 2 | 0.077
CCCS(=O)(=O)c1c(S(=O)(=O)CCC)c2cnccn2c1C(=O)c1ccc(CC)cc1 | -0.89 | i | -4.1* | nt | 3 | 2 | 0.066*
Cc1ccc(C(=O)N/C(=C/c2ccc(-c3cc(C(F)(F)F)ccc3Cl)o2)C(=O)NCc2cccnc2)cc1 | -0.85 | i | -0.95 | -1.1 | 1 | 30 | nt
O=c1oc(/C=C/c2ccccc2)nc2sc3c(c12)CCC3 | -0.53 | i | -3.7* | 0.71 | -1 | 0 | 0.045*
CCc1ccc2oc(-c3cc(N)ccc3O)nc2c1 | -2 | i | nt | 0.65 | 0 | 0 | nt
Cc1cc(C)nc(SCC(=O)N/N=C/c2cc(C)n(-c3ccccc3C)c2C)n1 | 0.36 | i | 6.6* | -0.01 | -1 | 11 | 0.12*
CCOC(=O)c1oc2nc3c(cc2c1N)COC(C)(C)C3 | 0.36 | + | 3.5* | nt | 0 | 3 | 0.078
O=C(CC1=NCCNC(c2ccccc2)C1)c1ccccc1O (stereo not drawn) | -1 | i | -2.3* | -1.5 | 0 | 0 | ?
CCN(CC)CCCNC(=O)c1cc2c(-c3ccc(Cl)cc3)nn(C)c2s1 | -0.64 | + | nt | 0.22 | 2 | 6 | 0.059*
NNC(=O)CCc1ccc(S(=O)(=O)N2CCOCC2)cc1 | nt | i | 2.1 | 0.16 | 0 | 2 | nt
COc1ccc(OC)c(C2=NOC(C(=O)NCc3ccccn3)C2)c1 (stereo not drawn) | 0.46 | i | nt | -0.76 | 0 | 1 | 0.076
O=C(NCc1cccnc1)/C(=C/c1ccc(-c2ccc(Cl)cc2)o1)S(=O)(=O)c1ccccc1 | -2.5 | i | nt | nt | 4 | 13 | 0.055*
CS(=O)(=O)N1CCN(CC(=O)NC2CCCCC2)CC1 | nt | i | -0.44 | 0.4 | 1 | 1 | nt

High-throughput results as filed in PubChem.
